HUVEC inhibit: blocks proliferation of human endothelial cells. HUVEC proliferation, CellTiter-Glo luminescence, 72 h; hits give low values. viability, % at 10 µM (by protocol). 1.1% of 86,000 active. AID 648;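 active = viability at or below 30%; inactive = viability above 30%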
Phagocytosis inh: blocks phagocytosis by macrophages. J774A.1 macrophage IgG-bead phagocytosis, imaging. inhibition, % at 5 µM. 0.07% of 110,000 active. AID 1029;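 active = inhibition above the mean of the plate negative controls plus 5 SD, cut at about 13% in these data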;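 also: phagocytic index as fraction of beads internalized from green versus red external bead signal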
H69AR growth 86K: blocks growth of human H69AR lung tumor cells. H69AR lung tumor viability, ATP luminescence, 72 h; hits give low values. viability, % at 10 µM. 6% of 85,000 active;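 active = viability at or below 40%; inactive = viability above 40%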;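 also: multidrug resistant small cell line overexpressing MRP-1 efflux transporter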
Fibroblast inh: blocks proliferation of human lung fibroblasts. 1.1% of 85,000 active. viability, % at 10 µM. LL 47 human lung fibroblast viability, ATP luminescence; hits give low values;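 active = viability at or below 50% in the single dose screen; inactive = viability above 50%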;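 also: compound exposure lasted 72 h before the ATP readout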
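Material: Human LL 47 lung fibroblast cells | Input: 1,150 cells/well | Buffer or medium: IMEM plus 15% FBS | Compound dosing: 0.1% DMSO in all compound wells | Times: Overnight cell rest, 72 h compound treatment at 37 °C | Signal: CellTiter-Glo luminescence measuring cellular ATP | Measure: % viability versus median cells-only luminescence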
bCat KO growth: beta-catenin-lacking colon tumor cell growth suppression. HCT116 beta-catenin knockout viability, CellTiter-Glo, 60 h; hits give low values. viability, % at 10 µM. 1.5% of 140,000 active. AID 818;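 active = viability at or under a set limit, the compound median less 4 SD, cut at about 6% in these data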
PTEN del growth: PTEN-deleted cell growth suppression; AID 827; viability, % at 10 µM; HCT116 PTEN-null viability, CellTiter-Glo, 60 h; hits give low values; 1.2% of 140,000 active;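 active = viability at or below a set limit, 4 SD under the median of all tested compounds, cut at about 3.7% in these data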;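 also: PTEN knockout HCT116 line with beta catenin targeted HCT116 as companion control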
Numbers stand for hits; . = inactive; / = not tested or not shown. This excerpt belongs to a sample that is enriched for hits.

SMILES | HUVEC inhibit | Phagocytosis inh | H69AR growth 86K | Fibroblast inh | bCat KO growth | PTEN del growth
Cc1ccc(SCC(=O)OCn2nnc3ccccc3c2=O)cc1C | / | . | / | / | . | .
CCn1c(SCC(=O)N/N=C/c2ccc(OC)c(OC)c2)nc2ccccc21 | / | . | / | / | . | .
CCCCN(Cc1cc2cc(OC)ccc2[nH]c1=O)C(=O)COc1ccccc1 | . | / | 39 | . | / | /
O=C(N/N=C/c1ccc([N+](=O)[O-])o1)c1cc(-c2cccc(Br)c2)nc2ccccc12 | / | / | / | / | 1.8 | 1.7
Cc1nn(Cc2ccc(C(=O)Nc3ccc(Br)c4cccnc34)o2)c(C)c1Br | . | / | . | . | / | /
CCOC(=O)c1cc(-c2ccncc2)nc2c1c(C)nn2C | . | . | 33 | . | . | .
CCN(CC)CCCN1CC(O)=C(c2nc3ccccc3s2)C1=N | . | . | . | . | . | .
COc1ccc(/C=C/C(=O)c2cc(Br)ccc2OC(=O)c2ccco2)cc1OC | / | . | / | / | . | .
CCNC(=O)Cn1c(=O)c2c(ncn2Cc2ccccc2)n(Cc2ccccc2)c1=O | . | / | . | . | . | .
O=C1CCCC2=C1C1c3ccccc3C(=O)N1c1ccc(C(=O)c3ccccc3)cc1N2 (centres undefined) | . | / | 21 | . | . | .
Cc1nc(SCC(=O)Nc2ccc3c(c2)OCCO3)c2oc3ccccc3c2n1 | . | / | . | . | . | .
CCNc1nc(NCC)nc(-n2nc(C)cc2C)n1 | . | / | 4.7 | . | . | .
CCn1cc(C(=O)NCc2ccccc2)c(=O)c2cc(F)c(N3CCN(C(=O)c4ccco4)CC3)cc21 | . | . | 12 | . | . | .
COc1ccc(-c2cc3ccccc3oc2=O)cc1NC(=O)c1ccc([N+](=O)[O-])o1 | / | / | / | / | . | .
COc1ccc2c(c1OC)C(=O)N1c3ccccc3C(=O)N(c3ccccc3)C21 (centres undefined) | . | . | 1.0 | . | . | .
Cc1cccc(C)c1NC(=O)Cn1c(=O)n(CCCC(=O)NCc2ccco2)c(=O)c2sccc21 | . | . | . | . | . | .
Cc1ccccc1Cn1c(=O)c2c(nc3n2CCN3Cc2ccco2)n(C)c1=O | . | / | . | . | / | /
Cc1cc(NC(=O)CSc2nc3ccccc3c(=O)n2Cc2ccc(F)cc2)no1 | . | . | 40 | . | . | .
C[C@]12CC[C@@H]3c4ccc(OC(=O)c5ccccc5)cc4CC[C@H]3[C@@H]1CC[C@@H]2O | . | / | 26.4 | . | . | .
Cc1ccccc1C(=O)NC1CCN(C(=O)N(c2ccccc2)c2ccccc2)CC1 | . | / | . | . | . | .
Cc1ccc(Cn2c(-c3nonc3N)nc3ccccc32)cc1 | / | . | / | / | . | .
CCOc1ccc2cc(/C=C/C(=O)c3ccco3)c(Cl)nc2c1 | . | . | 2.4 | . | . | .
C1=CC2CC1CC2CN1CCN(Cc2ccccc2)CC1 (centres undefined) | / | . | / | / | . | .
COc1cccc2sc(Nc3nc(-c4ccccn4)cs3)nc12 | / | . | / | / | 4.3 | 2.6
COc1ccc(N=C2S/C(=C\c3ccc(N4CCOCC4)o3)C(=O)N2CCc2c[nH]c3ccccc23)cc1 | / | / | / | / | 1.9 | 1.6
SMILES | HUVEC inhibit | Phagocytosis inh | H69AR growth 86K | Fibroblast inh | bCat KO growth | PTEN del growth
COC(=O)c1cccc(NS(C)(=O)=O)c1C | . | / | . | . | . | .
Cc1nc2cc(N3CCCCC3)c(NC(=O)c3ccncc3)cc2c(=O)n1Cc1ccccc1 | / | . | / | / | 4.4 | .
Cc1cc(O)c2c(-c3ccccc3)cc(=O)oc2c1 | . | . | 38.8 | . | . | .
COc1ccc2oc(=O)c(-c3nnc(NCc4ccco4)s3)cc2c1 | 19.9 | . | 2.6 | . | 4.2 | 3.8
Cc1ccn2c(c1)nc(=S)n2C(=O)c1ccco1 | / | . | / | / | . | .
COc1ccc(C(=O)NCC(O)COc2ccc(C(C)(C)C)cc2)cc1[N+](=O)[O-] (centres undefined) | / | / | / | / | . | .
CCCc1ccc(OCc2nc(-c3ccc(NC(=O)c4cccs4)cc3)no2)cc1 | / | / | / | / | . | .
Nc1c(C(=O)NC2CCCCC2)c2nc3ccccc3nc2n1/N=C/c1ccco1 | . | . | 26.5 | . | / | /
Nc1c(S(=O)(=O)c2ccccc2)c2nc3ccccc3nc2n1/N=C/c1ccco1 | . | . | . | . | . | .
CCCCn1c(=O)[nH]c(=O)c2c1nc(-c1ccc(-c3ccccc3Br)o1)n2CCOC | . | . | . | 39 | . | .
Cc1ccc2c(c1)SC1=NC(c3ccccc3)(C(F)(F)F)NC(=O)N12 (centres undefined) | . | / | . | . | . | .
CCOC(=O)NC(NC(=O)OCC)C(=O)c1ccc(F)cc1 | / | . | / | / | . | .
COc1cc2c(cc1OC)-c1nnc(-c3cccs3)n1C1(CCCC1)C2 | . | . | . | . | . | .
COc1ccccc1CC(=O)Nc1ccc(-c2noc(COc3ccc(Br)cc3)n2)cc1 | . | . | 19.3 | . | . | .
N#CC1=C(N)n2c(s/c(=C\c3ccco3)c2=O)=C(C#N)C1c1ccco1 (centres undefined) | . | . | 38 | . | . | .
N#Cc1ccccc1NC(=O)c1ccccc1OCC(=O)Nc1ccc2c(c1)oc1ccccc12 | . | / | 3.9 | . | / | /
CC(=O)Nc1ccc([C@H]2[C@H](C)CC[C@H]3C(=O)N4[C@@H](CC[C@@H](C)[C@@H]4c4ccc(NC(C)=O)cc4)C(=O)N32)cc1 | / | / | / | / | . | .
CC#C[C@]1(O)CC[C@H]2[C@@H]3CCC4=CC(=O)CCC4=C3[C@@H](c3ccc(N(C)C)cc3)C[C@@]21C | / | / | / | / | . | .
O=S(=O)(/N=C(\Sc1ccc(Cl)cc1)c1ccccc1)c1ccccc1 | . | / | 39 | . | . | .
CCOC(=O)c1cccc(NC(=O)CSc2nc3ccccc3c(=O)n2CC)c1 | . | . | 40 | . | . | .
CC(=O)c1coc2ccc(OCCN3CCCCC3)cc12 | . | . | . | . | . | .
CCCn1c(SCC(=O)c2ccc3c(c2)NC(=O)CO3)nc2ccccc21 | / | . | / | / | 4.6 | .
COc1ccc2cc(C#N)c(SCC(=O)N3CCCC3)nc2c1 | . | . | . | . | . | .
COc1cccc(OC(=O)CSc2nnc(-c3ccccc3Br)o2)c1 | . | . | . | . | . | .
O=C(/C=C/c1ccc(N2CCCCC2)c([N+](=O)[O-])c1)c1ccc(S(=O)(=O)N2CCCC2)cc1 | / | / | / | / | 0.9 | 0.7
O=C(/C=C/c1ccccc1)N/C(=C/c1ccccc1)C(=O)N1CCCCC1 | / | . | / | / | . | .
Cc1ccc2[nH]c(=O)c(CN(Cc3cccnc3)C(=O)c3ccncc3)cc2c1 | . | . | 28 | . | . | .
O=C(/C=C/c1ccc(Br)cc1)NC(=S)NNC(=O)c1ccco1 | . | / | 36.0 | . | . | .
CCOC(=O)COc1ccc(C(=O)NC2CCCCC2)cc1 | . | / | . | . | . | .

Screening data deposited in PubChem BioAssay by several laboratories.
